Calls of active or inactive are those of the source. The calls are words filed in the database; no cut-off is given here.
Legend:
Format in all cases: cell-based
Toll-like receptor 4 [1] = target: T1, Toll-like receptor 4 (Mus musculus, UniProt Q9QUK6); test: Inhibition of TLR4 in LPS-stimulated mouse RAW264.7 cells assessed as reduction of NO production after 24 hrs
T1 sequence (Q9QUK6 whole entry): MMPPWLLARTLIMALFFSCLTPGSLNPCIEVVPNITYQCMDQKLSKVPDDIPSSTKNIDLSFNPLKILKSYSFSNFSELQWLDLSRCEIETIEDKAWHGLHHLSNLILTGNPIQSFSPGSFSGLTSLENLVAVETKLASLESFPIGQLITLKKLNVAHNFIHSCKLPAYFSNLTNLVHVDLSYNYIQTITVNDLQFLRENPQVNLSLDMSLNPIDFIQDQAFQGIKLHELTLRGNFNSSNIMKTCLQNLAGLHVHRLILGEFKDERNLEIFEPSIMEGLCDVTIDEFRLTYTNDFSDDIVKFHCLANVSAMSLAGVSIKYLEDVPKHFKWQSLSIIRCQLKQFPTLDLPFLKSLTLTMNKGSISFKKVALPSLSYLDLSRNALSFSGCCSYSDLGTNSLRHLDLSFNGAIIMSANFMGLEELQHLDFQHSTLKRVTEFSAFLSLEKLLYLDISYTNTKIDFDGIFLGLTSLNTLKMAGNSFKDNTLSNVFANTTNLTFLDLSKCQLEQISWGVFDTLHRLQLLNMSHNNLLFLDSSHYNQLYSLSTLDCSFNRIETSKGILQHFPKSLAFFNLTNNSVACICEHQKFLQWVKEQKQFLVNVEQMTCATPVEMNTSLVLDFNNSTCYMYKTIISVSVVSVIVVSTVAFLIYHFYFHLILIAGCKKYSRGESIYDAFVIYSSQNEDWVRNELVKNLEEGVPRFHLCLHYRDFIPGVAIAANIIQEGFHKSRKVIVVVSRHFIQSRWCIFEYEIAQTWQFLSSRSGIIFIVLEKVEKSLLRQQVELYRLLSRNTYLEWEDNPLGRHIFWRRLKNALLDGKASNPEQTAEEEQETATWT
In short: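 RAW 264.7 cells at 7.5×10^4/well were incubated 24 h, moved to fresh RPMI 1640, treated with vehicle or compound, and stimulated with LPS 20 ng/mL for 24 h. Nitrite in the medium was reacted with 2,3-diaminonaphthalene (0.05 mg/mL in 0.62 M HCl) for 15 min in the dark, NaOH was added, and […] was read at 450 nm.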

[2] = target: T2, Toll-like receptor 4 (Mus musculus) (UniProt Q9QUK6); test: (§1) Inhibition of TLR4 in LPS-stimulated mouse RAW264.7 cells assessed as reduction of TNFalpha production after 24 hrs by ELISA
T2 sequence (whole entry): T1 sequence (Q9QUK6 whole entry)
In short: (§2)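 RAW 264.7 cells (5×10^5/well, 6-well plates) were treated with or without LPS and then with compound for 24 h. Culture supernatant was harvested and clarified, and TNF-α was measured by ELISA.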

Toll-like receptor 4 [3] = target: T1, Toll-like receptor 4; test: as §1; in short: as §2
[4] = target: T2, Toll-like receptor 4 (Mus musculus); test: Inhibition of TLR4 in LPS-stimulated mouse BV2 cells assessed as reduction of NF-kappaB activation after 24 hrs by Dual-GLO luciferase assay; conditions: BV-2
In short: (§3)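 BV-2 cells stably carrying an NF-κB dual-luciferase reporter were kept in DMEM/10% FBS with puromycin (3 μg/mL) and seeded at 1×10^4/well. After 24 h the medium was switched to Opti-MEM/0.5% FBS. Compound was added, followed by LPS 200 ng/mL for 24 h. Read-out was the Firefly/Renilla luciferase ratio (Dual-Glo).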

RAW264.7 = test: Cytotoxicity against mouse RAW264.7 cells assessed as cell viability up to 10 uM after 24 hrs by WST-1 assay; conditions: raw264.7, 24 h
In short: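 WST-1 viability assay: RAW 264.7 cells at 2×10^4 cells/well, cultured 24 h at 37°C, then moved to serum-free medium and treated with vehicle or compound (10 mM DMSO stocks) for 24 h. WST-1 reagent added for 30 min at 37°C; absorbance read at 490 nm.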

[5] = target: T2, Toll-like receptor 4 (Mus musculus); test: (§4) Inhibition of TLR4 in LPS-stimulated mouse RAW264.7 cells assessed as reduction of IL1-beta production after 24 hrs by ELISA
In short: (§5)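 RAW 264.7 cells (5×10^5/well, 6-well plates) were treated with or without LPS and then with compound for 24 h. Cells were lysed and IL-1β was measured in the lysate by ELISA, normalized to total protein.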

Toll-like receptor 4 [6] = target: T1, Toll-like receptor 4; test: as §4; in short: as §5
[7] = target: Toll-like receptor 1/2 (Mus musculus) (UniProt Q9QUN7+Q9EPQ1); test: Inhibition of TLR1/TLR2 in Pam3CSK4-stimulated mouse RAW264.7 cells at 0.6 uM after 24 hrs
In short: (§6)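 RAW 264.7 cells were stimulated with the TLR-selective ligand named in the line, in the presence or absence of compound (0.6 μM). NO was then measured by the nitrite protocol: 7.5×10^4 cells/well, RPMI 1640, 24 h. 2,3-diaminonaphthalene was added, then NaOH, and […] read at 450 nm. Mean ±SD of 3 experiments, each run in triplicate.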

[8] = target: TLR7 and TLR8 (Mus musculus) (UniProt P58681+P58682); test: Inhibition of TLR7/TLR8 in R848-stimulated mouse RAW264.7 cells at 0.6 uM after 24 hrs; in short: as §6
Chain of TLR7 and TLR8 (Mus musculus) (P58681 whole entry, looked up): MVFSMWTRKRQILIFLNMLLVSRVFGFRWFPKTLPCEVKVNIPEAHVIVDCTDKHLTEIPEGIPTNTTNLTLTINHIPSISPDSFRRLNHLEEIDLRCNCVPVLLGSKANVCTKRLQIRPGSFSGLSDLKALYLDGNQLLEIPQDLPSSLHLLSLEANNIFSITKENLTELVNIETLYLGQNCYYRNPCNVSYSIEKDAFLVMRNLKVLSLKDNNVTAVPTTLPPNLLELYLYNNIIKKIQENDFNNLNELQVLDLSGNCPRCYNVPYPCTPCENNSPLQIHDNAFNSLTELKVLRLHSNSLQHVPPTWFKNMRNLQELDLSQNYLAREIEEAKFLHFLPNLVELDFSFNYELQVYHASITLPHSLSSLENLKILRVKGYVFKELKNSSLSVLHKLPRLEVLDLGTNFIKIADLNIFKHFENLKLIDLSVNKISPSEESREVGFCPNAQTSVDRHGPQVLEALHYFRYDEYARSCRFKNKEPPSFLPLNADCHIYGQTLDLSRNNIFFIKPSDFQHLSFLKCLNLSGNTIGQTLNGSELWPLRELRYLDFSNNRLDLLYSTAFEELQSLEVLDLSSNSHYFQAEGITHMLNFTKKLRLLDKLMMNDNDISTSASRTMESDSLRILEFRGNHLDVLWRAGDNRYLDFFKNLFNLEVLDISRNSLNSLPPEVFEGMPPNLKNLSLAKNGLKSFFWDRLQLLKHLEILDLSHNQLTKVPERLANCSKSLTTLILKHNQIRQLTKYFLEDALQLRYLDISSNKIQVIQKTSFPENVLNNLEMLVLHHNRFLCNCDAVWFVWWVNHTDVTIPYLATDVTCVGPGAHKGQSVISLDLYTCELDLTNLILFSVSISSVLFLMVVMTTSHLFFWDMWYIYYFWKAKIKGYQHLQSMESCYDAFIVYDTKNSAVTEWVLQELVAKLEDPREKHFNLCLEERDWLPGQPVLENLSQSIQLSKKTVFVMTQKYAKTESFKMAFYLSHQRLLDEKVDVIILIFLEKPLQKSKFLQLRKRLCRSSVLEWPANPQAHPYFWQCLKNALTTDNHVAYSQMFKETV
Chain of TLR7 and TLR8 (Mus musculus) (P58682 whole entry, looked up): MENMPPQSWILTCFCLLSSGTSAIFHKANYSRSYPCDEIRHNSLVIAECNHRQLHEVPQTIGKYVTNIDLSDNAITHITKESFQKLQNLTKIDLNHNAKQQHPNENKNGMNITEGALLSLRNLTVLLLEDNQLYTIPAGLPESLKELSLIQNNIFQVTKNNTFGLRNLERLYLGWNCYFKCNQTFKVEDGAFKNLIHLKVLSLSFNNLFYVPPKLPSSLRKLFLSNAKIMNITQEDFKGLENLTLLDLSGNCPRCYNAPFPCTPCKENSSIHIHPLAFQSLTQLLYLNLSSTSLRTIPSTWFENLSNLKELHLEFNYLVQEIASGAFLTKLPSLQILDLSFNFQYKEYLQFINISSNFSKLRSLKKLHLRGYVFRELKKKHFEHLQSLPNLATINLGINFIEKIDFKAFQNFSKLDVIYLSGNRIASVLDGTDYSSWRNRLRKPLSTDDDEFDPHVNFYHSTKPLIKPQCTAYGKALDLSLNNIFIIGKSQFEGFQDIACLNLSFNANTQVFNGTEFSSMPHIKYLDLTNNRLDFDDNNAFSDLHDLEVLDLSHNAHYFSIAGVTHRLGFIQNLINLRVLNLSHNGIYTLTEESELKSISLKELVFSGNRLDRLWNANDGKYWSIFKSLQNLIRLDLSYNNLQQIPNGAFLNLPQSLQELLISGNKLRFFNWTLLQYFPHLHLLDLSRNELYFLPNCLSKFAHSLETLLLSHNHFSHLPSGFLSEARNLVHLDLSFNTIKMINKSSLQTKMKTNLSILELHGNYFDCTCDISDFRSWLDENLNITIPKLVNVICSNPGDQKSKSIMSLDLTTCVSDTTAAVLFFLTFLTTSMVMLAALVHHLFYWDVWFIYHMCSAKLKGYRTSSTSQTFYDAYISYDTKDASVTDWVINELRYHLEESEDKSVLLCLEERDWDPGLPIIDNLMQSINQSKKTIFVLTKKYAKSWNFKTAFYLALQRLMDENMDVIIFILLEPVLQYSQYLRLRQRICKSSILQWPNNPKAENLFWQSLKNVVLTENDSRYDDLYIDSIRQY

[9] = target: T3, Toll-like receptor 3 (Mus musculus) (UniProt Q99MB1); test: Inhibition of TLR3 in poly(I:C)-stimulated mouse RAW264.7 cells at 0.6 uM after 24 hrs; in short: as §6
T3 sequence (whole entry): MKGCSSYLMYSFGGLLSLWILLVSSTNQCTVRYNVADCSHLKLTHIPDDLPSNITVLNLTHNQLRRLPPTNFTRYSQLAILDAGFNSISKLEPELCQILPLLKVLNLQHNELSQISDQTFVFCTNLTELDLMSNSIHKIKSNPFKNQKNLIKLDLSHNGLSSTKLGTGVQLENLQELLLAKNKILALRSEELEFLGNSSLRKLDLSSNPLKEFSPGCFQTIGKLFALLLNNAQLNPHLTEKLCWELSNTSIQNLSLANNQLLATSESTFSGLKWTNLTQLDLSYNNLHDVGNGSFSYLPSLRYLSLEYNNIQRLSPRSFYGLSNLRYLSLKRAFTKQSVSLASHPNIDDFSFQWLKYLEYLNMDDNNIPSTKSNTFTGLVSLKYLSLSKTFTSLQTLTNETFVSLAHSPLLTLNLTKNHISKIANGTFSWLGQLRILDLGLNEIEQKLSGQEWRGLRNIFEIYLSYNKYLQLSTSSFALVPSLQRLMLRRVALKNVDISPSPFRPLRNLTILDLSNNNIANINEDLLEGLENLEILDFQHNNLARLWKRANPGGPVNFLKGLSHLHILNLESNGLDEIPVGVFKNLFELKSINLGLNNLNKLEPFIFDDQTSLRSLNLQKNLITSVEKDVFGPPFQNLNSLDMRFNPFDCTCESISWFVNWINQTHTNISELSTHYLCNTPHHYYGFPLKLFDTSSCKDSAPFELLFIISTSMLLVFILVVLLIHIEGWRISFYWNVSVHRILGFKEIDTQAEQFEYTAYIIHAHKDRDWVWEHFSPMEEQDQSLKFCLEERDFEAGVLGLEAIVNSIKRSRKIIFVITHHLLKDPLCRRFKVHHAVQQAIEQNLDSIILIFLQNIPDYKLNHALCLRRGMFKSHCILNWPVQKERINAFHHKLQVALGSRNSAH

TLR2/TLR6 (Mus musculus) = TLR2/TLR6 (Mus musculus) (UniProt Q9QUN7+Q9EPW9); test: Inhibition of TLR2/TLR6 in FSL1-stimulated mouse RAW264.7 cells at 0.6 uM after 24 hrs; in short: as §6
[10] = target: T2, Toll-like receptor 4 (Mus musculus); test: Inhibition of TLR4 in LPS-stimulated mouse RAW264.7 cells assessed as reduction of TNFalpha production at 3 to 10 uM after 24 hrs by ELISA; in short: as §2
[11] = target: T2, Toll-like receptor 4 (Mus musculus); test: Inhibition of TLR4 in LPS-stimulated mouse BV2 cells assessed as reduction of NF-kappaB activation up to 10 uM after 24 hrs by Dual-GLO luciferase assay; conditions: BV-2; in short: as §3
[12] = target: T2, Toll-like receptor 4 (Mus musculus); test: Inhibition of TLR4 in LPS-stimulated mouse RAW264.7 cells assessed as reduction of IL1-beta production at 3 to 10 uM after 24 hrs by ELISA; in short: as §5

SMILES | IC50 (Toll-like receptor 4 [1]) [µM] | further results
O=C(O)C(=Cc1ccccc1)C(=O)O | 0.93 | –
COC(=O)C(=Cc1cccc(F)c1)C(=O)OC | 2.53 | –
COc1cc(/C=C/C(=O)CC(=O)/C=C/c2ccc(O)c(OC)c2)ccc1O [CURCUMIN] | 6 | –
O=C(O)C(=Cc1ccccc1F)C(=O)O | 0.41 | –
COC(=O)C(=Cc1ccccc1[N+](=O)[O-])C(=O)OC | 0.31 | inhibition [2]: Dose-dependent effect; IC50 (Toll-like receptor 4 [3]): 1.54 µM; IC50 [4]: 5.92 µM; inhibition [4]: Dose-dependent effect; Activity (RAW264.7): Non-toxic; inhibition [5]: Dose-dependent effect; IC50 (Toll-like receptor 4 [6]): 0.42 µM; inhibition [7]: inactive; inhibition [8]: inactive; inhibition [9]: inactive; inhibition (TLR2/TLR6 (Mus musculus)): Active
COC(=O)C(=Cc1ccccc1F)C(=O)OC | 0.33 | –
COC(=O)/C=C/c1ccccc1[N+](=O)[O-] | 4.53 | –
COC(=O)C(=Cc1ccc(OC)cc1)C(=O)OC | 1.24 | –
COC(=O)C(Cc1ccccc1[N+](=O)[O-])C(=O)OC | > 100 | inhibition [10]: inactive; inhibition [11]: inactive; inhibition [12]: inactive
COC(=O)C(=CC1CCCCC1)C(=O)OC | 78.2 | –
COC(=O)C(=Cc1ccc(N(C)C)cc1)C(=O)OC | 3.11 | –
COC(=O)C(=Cc1ccc([N+](=O)[O-])cc1)C(=O)OC | 0.82 | –
COC(=O)C(=Cc1ccc(C(=O)OC)cc1)C(=O)OC | 1.33 | –
COc1ccc(C=C(C(=O)O)C(=O)O)cc1 | 1.44 | –
COC(=O)C(=Cc1ccccc1OC)C(=O)OC | 0.74 | –
COC(=O)C(=Cc1cccc(OC)c1)C(=O)OC | 3.72 | –
COC(=O)C(=Cc1ccccc1Cl)C(=O)OC | 0.82 | –
COC(=O)C(=Cc1ccc(F)cc1F)C(=O)OC | 0.42 | –
COC(=O)C(=Cc1cccc([N+](=O)[O-])c1)C(=O)OC | 2.13 | –
O=C(O)C(=Cc1ccccc1[N+](=O)[O-])C(=O)O | 0.52 | –
COC(=O)C(=Cc1ccccc1)C(=O)OC | 0.82 | –
COC(=O)C(=Cc1ccc(OC)cc1OC)C(=O)OC | 0.82 | –
COC(=O)C(=Cc1ccc(Cl)cc1)C(=O)OC | 1.54 | –
COC(=O)C(=Cc1ccc(F)cc1)C(=O)OC | 0.71 | –
